In the M2OR odorant receptor database:

What was measured:
Details in all cases: stereoisomer not certain
[1] = biological target: T1, OR10H3 (Homo sapiens) (UniProt O60404)
T1 sequence (whole entry): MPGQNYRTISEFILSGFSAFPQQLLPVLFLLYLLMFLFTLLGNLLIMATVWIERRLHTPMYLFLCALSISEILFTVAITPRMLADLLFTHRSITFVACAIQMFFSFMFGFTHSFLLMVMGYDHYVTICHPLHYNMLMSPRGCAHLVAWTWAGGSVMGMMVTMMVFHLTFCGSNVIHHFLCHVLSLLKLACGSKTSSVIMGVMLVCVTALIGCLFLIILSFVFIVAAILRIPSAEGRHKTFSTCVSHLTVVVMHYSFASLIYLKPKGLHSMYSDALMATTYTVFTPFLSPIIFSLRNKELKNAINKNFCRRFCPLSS
Summary of the method: (§1)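 Each receptor–molecule pair is labelled responsive or non-responsive (inactive) according to whether the original authors judged the measured signal statistically different from baseline. The data were taken from the main text and supplementary material of published papers and checked for typos and inconsistencies. Assay methods differed by source, with transient luciferase assays in mammalian cell lines being common.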

[2] = biological target: T2, OR10H4 (Homo sapiens) (UniProt Q8NGA5)
T2 sequence (whole entry): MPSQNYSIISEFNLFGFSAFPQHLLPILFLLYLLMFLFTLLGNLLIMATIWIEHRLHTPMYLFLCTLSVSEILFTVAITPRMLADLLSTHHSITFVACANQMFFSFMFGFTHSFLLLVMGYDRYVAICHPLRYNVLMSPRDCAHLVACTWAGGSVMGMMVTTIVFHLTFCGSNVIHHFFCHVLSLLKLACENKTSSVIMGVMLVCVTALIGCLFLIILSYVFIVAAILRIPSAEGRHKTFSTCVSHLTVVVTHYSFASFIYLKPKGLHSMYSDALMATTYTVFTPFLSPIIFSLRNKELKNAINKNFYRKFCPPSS
Summary of the method: as §1

[3] = biological target: T3, OR10H5 (Homo sapiens) (UniProt Q8NGA6)
T3 sequence (whole entry): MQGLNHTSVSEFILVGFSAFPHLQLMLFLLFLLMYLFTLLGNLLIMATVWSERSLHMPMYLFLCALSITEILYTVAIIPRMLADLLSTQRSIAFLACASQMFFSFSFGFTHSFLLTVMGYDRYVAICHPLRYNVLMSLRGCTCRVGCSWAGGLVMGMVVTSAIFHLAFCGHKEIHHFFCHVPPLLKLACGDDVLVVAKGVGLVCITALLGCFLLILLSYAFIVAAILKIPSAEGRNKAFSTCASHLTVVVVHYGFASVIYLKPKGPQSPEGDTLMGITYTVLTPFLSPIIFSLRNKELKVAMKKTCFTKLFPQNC
Summary of the method: as §1

[4] = biological target: T4, OR10J1 (Homo sapiens) (UniProt P30954)
T4 sequence (whole entry): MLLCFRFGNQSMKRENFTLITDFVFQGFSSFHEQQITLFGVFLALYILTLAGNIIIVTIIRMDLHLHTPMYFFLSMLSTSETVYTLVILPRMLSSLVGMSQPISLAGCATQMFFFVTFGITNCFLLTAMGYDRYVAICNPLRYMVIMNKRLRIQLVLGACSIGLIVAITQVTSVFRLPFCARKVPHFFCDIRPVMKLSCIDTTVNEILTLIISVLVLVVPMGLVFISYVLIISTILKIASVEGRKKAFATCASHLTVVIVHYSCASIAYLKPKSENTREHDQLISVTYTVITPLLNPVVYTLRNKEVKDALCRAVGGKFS
Summary of the method: as §1

[5] = biological target: T5, OR10J3 (Homo sapiens) (UniProt Q5JRS4)
T5 sequence (whole entry): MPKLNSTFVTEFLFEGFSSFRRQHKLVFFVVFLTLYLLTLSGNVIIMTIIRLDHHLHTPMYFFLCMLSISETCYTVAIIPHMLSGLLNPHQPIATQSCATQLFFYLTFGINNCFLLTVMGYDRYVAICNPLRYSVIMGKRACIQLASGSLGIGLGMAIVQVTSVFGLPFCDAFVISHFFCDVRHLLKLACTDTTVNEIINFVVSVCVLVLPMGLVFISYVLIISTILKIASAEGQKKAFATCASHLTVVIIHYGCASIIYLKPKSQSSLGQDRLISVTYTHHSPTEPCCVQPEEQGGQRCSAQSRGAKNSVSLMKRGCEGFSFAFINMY
Summary of the method: as §1

[6] = biological target: T6, OR10J5 (Homo sapiens) (UniProt Q8NHC4)
T6 sequence (whole entry): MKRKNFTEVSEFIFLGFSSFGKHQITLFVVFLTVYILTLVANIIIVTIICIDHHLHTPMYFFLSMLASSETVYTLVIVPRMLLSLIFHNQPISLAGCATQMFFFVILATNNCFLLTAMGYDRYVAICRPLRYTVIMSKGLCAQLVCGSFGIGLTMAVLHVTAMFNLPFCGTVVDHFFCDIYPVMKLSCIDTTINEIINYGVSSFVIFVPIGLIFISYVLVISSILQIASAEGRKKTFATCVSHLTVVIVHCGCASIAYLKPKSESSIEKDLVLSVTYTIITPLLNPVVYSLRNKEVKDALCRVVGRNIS
Summary of the method: as §1

[7] = biological target: T7, OR10K1 (Homo sapiens) (UniProt Q8NGX5)
T7 sequence (whole entry): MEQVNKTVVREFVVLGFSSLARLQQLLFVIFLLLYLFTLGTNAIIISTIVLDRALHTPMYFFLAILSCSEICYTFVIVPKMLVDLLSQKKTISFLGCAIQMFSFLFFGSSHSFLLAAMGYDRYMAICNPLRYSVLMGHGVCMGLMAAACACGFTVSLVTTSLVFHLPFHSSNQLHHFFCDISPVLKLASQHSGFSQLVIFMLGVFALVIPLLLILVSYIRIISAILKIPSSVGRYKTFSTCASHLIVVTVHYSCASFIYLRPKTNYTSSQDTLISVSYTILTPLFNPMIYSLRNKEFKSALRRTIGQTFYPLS
Summary of the method: as §1

[8] = biological target: T8, OR10K2 (Homo sapiens) (UniProt Q6IF99)
T8 sequence (whole entry): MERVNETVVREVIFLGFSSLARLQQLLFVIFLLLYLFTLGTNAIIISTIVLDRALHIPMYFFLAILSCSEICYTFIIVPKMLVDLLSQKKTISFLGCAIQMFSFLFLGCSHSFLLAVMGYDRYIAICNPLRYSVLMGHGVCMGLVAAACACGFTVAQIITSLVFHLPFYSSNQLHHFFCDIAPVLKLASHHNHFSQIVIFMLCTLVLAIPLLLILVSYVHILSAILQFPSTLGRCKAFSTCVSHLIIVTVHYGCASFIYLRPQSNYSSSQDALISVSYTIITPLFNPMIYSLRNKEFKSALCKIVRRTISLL
Summary of the method: as §1

[9] = biological target: T9, OR10P1 (Homo sapiens) (UniProt Q8NGE3)
T9 sequence (whole entry): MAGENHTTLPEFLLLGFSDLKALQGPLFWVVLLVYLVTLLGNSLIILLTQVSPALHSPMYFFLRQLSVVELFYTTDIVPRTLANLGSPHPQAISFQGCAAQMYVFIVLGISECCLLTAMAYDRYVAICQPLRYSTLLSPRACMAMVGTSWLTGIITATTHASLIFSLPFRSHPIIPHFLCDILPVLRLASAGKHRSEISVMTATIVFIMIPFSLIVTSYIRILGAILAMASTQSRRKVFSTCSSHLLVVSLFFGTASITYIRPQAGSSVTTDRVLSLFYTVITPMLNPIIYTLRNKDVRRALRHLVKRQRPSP
Summary of the method: as §1

[10] = biological target: T10, OR10Q1 (Homo sapiens) (UniProt Q8NGQ4)
T10 sequence (whole entry): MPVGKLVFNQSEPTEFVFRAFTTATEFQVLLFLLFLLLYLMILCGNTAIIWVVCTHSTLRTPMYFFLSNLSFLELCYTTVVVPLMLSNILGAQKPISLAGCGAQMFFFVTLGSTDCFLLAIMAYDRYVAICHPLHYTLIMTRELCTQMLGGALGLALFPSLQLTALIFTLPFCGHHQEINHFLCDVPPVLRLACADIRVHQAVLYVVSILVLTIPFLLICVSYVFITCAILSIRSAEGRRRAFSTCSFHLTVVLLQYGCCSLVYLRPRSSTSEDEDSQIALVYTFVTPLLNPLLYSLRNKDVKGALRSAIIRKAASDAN
Summary of the method: as §1

Measured: odorant receptor agonist call

CC(CO)CS (stereo not given)
inactive: all assays above
